Assay results from ChEMBL document CHEMBL4610003 (Bioorg Med Chem, 2020).
In brackets after ≈: the same amount, converted by molar mass.

Assays:
[1] = system: Mycobacterium tuberculosis; assay: Antimycobacterial activity against Mycobacterium tuberculosis H37Rv assessed as bacterial growth inhibition incubated for 10 days under anerobic condition followed by incubation under ambient gaseous condition for […] by low oxygen recovery assay; assay type: functional
Procedure, shortened: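 Read-out is MIC90, the lowest concentration giving 90% growth inhibition of M.tb H37Rv, in µg/mL. Bacteria were held under non-replicating, low-oxygen conditions (LORA).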

hERG (KCNH2) [2] = target: T1, hERG (KCNH2) (Homo sapiens, UniProt Q12809); assay: Inhibition of human ERG at 3 uM relative to control
T1 sequence (Q12809 whole entry): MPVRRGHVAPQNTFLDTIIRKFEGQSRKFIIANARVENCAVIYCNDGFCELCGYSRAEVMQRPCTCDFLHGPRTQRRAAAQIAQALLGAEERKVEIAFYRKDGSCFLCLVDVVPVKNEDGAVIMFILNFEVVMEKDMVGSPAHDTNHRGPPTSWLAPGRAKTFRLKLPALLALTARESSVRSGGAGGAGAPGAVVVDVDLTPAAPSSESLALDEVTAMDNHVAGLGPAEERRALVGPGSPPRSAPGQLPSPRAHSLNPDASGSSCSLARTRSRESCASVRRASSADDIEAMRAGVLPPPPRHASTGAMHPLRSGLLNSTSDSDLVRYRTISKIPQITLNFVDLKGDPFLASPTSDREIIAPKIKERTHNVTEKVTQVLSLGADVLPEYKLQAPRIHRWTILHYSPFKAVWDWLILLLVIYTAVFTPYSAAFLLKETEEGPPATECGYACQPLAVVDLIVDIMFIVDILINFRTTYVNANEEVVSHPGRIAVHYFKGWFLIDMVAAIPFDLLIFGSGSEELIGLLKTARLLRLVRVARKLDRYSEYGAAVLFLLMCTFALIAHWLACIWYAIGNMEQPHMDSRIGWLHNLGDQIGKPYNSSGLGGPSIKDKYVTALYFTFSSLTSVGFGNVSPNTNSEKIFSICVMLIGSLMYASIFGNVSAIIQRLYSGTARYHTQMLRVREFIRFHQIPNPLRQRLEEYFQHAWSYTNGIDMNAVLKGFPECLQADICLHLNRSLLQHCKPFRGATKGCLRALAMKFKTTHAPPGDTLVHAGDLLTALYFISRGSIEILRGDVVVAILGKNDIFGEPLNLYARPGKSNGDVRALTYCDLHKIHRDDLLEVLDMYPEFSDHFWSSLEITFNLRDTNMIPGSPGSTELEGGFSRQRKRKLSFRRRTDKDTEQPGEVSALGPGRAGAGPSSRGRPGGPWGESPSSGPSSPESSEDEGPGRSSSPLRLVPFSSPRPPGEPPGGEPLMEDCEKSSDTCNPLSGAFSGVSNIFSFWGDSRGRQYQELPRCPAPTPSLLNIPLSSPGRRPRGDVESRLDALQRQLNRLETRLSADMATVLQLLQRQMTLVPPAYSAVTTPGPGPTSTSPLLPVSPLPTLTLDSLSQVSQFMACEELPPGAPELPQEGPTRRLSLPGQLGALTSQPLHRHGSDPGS

[3] = system: Mycobacterium tuberculosis; assay: Antimycobacterial activity against Mycobacterium tuberculosis H37Rv assessed as bacterial growth inhibition under replicating, aerobic condition by microplate Alamar blue assay; assay type: functional
Procedure, shortened: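 Read-out is MIC90, the lowest concentration giving 90% growth inhibition of M.tb H37Rv, in µg/mL. Bacteria were grown under aerobic, replicating conditions (MABA).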

[4] = Intrinsic clearance in human liver microsomes assessed per mg protein; assay type: ADME, Microsome; conditions: read-out: CLH
Procedure, shortened: (§1)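 Clearance of compound by human or mouse liver microsomes, expressed as µL/min/mg protein.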

[5] = Intrinsic clearance in mouse liver microsomes assessed per mg protein; assay type: ADME, Microsome; conditions: read-out: CLH; procedure, shortened: as §1
[6] = Clearance in CD-1 mouse at 2 to 3 mg/kg, iv administered as single bolus dose; assay type: ADME, organism-based; conditions: in vivo
Procedure, shortened: (§2)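 Male CD-1 mice received a single intravenous bolus at 2–3 mg/kg. Reported values are IV clearance and the apparent volume of distribution during the terminal phase, in L/kg.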

[7] = AUC (0 to infinity) in CD-1 mouse at 10 mg/kg, po via gavage administered as single dose; assay type: ADME, organism-based; parameters: dose 10 mg/kg, route oral, time infinity; conditions: in vivo
Procedure, shortened: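 Male CD-1 mice given a single 10 mg/kg dose by oral gavage. Exposure is reported as area under the curve from 0 to infinity in µg*h/mL.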

[8] = Oral bioavailability in CD-1 mouse at 10 mg/kg administered via gavage as single dose; assay type: ADME, organism-based; conditions: in vivo
Vero = assay: Cytotoxicity against African green monkey Vero cells assessed as reduction in cell viability incubated for 72 hrs by […] assay; assay type: cell-based; conditions: Chlorocebus sabaeus
[9] = Apparent volume of distribution during terminal phase in CD-1 mouse at 2 to 3 mg/kg, iv administered as single bolus dose; assay type: ADME, organism-based; conditions: in vivo; procedure, shortened: as §2
[10] = target: Voltage-gated inwardly rectifying potassium channel KCNH2 (Homo sapiens, UniProt Q12809); assay: Inhibition of human ERG
Voltage-gated inwardly rectifying potassium channel KCNH2, sequence (Q12809 whole entry): as above

hERG (KCNH2) [11] = target: T1, hERG (KCNH2); assay: Inhibition of human ERG at 10 uM relative to control
[12] = Protein binding in human plasma; assay type: ADME, cell-free; conditions: read-out: PPB

SMILES	MIC90 [1] [µg/mL]	inhibition at 3 µM (hERG (KCNH2) [2]) [%]	MIC90 [3] [µg/mL]	microsomal CLint [4] [µL/min/mg]	microsomal CLint [5] [µL/min/mg]	clearance [6] [mL/min/kg]	AUC(0-inf) [7] [ng·h/mL]	bioavailability [8] [%]	IC50 (Vero) [µg/mL]	Vz/F [9] [L/kg]	IC50 [10] [µM]	inhibition at 10 µM (hERG (KCNH2) [11]) [%]	fraction unbound [12]
COc1nc2ccc(Br)cc2cc1[C@@H](c1cccc(C)c1F)[C@@](O)(CCN(C)C)c1cc(SC)nc(SC)c1 (racemic)	0.06 (≈ 0.0951 µM)	13	< 0.004	–	–	–	–	–	–	–	–	–	–
COc1nc2ccc(C#N)cc2cc1[C@@H](c1cccc(C)c1F)[C@@](O)(CCN(C)C)c1cc(SC)nc(SC)c1 (racemic)	0.17 (≈ 0.295 µM)	–	0.02 (≈ 0.0347 µM)	9.2	13	22	2400	31	> 10	79	> 10	–	–
CCSc1cc([C@](O)(CCN(C)C)[C@H](c2ccccc2)c2cc3cc(Br)ccc3nc2OC)cc(SCC)n1 (racemic)	0.05 (≈ 0.0798 µM)	–	0.02 (≈ 0.0319 µM)	2.3	17	11	4000	24	> 10	30	> 30	–	–
COc1cc([C@](O)(CCN(C)C)[C@@H](c2cc3cc(Br)ccc3nc2OC)c2cccc(C)c2F)cc(OC(F)F)n1 (racemic)	0.03 (≈ 0.0473 µM)	–	0.01 (≈ 0.0158 µM)	–	–	–	–	–	–	–	–	3	–
COc1nc2ccc(Br)cc2cc1[C@@H](c1ccnc(OC)c1OC)[C@@](O)(CCN(C)C)c1cc(SC)nc(SC)c1 (racemic)	< 0.02	–	< 0.02	8.8	10	18	3900	41	> 10	64	2.8	–	–
COc1cccc([C@H](c2cc3cc(C#N)ccc3nc2OC)[C@@](O)(CCN(C)C)c2cc(SC)nc(SC)c2)c1F (racemic)	0.05 (≈ 0.0844 µM)	–	0.03 (≈ 0.0506 µM)	15	20	44	1100	28	> 10	53	5.1	–	–
CCSc1cc([C@](O)(CCN(C)C)[C@@H](c2cc3cc(C#N)ccc3nc2OC)c2cccc(C)c2F)cc(SCC)n1 (racemic)	0.06 (≈ 0.0992 µM)	–	< 0.02	9.1	33	9.4	4000	22	> 10	41	> 10	–	–
CCSc1cc([C@](O)(CCN(C)C)[C@H](c2cccc(C)c2)c2cc3cc(C#N)ccc3nc2OC)cc(N(C)C)n1 (racemic)	0.17 (≈ 0.298 µM)	51	0.12 (≈ 0.211 µM)	–	–	–	–	–	–	–	–	–	–
CCSc1cc([C@](O)(CCN(C)C)[C@@H](c2cc3cc(Br)ccc3nc2OC)c2cccc(OC)c2F)cc(SCC)n1 (racemic)	< 0.02	–	< 0.02	4.9	12	3.6	11900	25	6.5 (≈ 9.63 µM)	14	> 10	–	–
CCSc1cc([C@](O)(CCN(C)C)[C@H](c2cccc(C)c2)c2cc3cc(Br)ccc3nc2OC)cc(N(C)C)n1 (racemic)	0.12 (≈ 0.192 µM)	23	0.14 (≈ 0.224 µM)	–	–	–	–	–	–	–	–	–	–
CCSc1cc([C@](O)(CCN(C)C)[C@@H](c2cc3cc(C#N)ccc3nc2OC)c2cccc(OC)c2F)cc(SCC)n1 (racemic)	0.2 (≈ 0.322 µM)	–	0.1 (≈ 0.161 µM)	17	27	29	1400	24	> 10	93	> 10	–	–
CCSc1cc([C@](O)(CCN(C)C)[C@@H](c2cc3cc(Br)ccc3nc2OC)c2cccc3c2OCO3)cc(SCC)n1 (racemic)	0.06 (≈ 0.0895 µM)	–	0.01 (≈ 0.0149 µM)	9.5	12	3.4	5500	11	> 10	9.4	> 10	–	–
COc1cc([C@](O)(CCN(C)C)[C@@H](c2cc3cc(Br)ccc3nc2OC)c2cccc(OC)c2F)cc(OC)n1 (racemic) [TBAJ-587]	0.01 (≈ 0.0163 µM)	–	–	2.2	–	–	–	–	–	–	–	–	< 0.005
COc1cc([C@](O)(CCN(C)C)[C@@H](c2cc3cc(Br)ccc3nc2OC)c2cc(OC)nc(OC)c2OC)cc(OC)n1 (racemic) [TBAJ-876]	–	–	–	–	–	–	–	–	–	–	–	–	< 0.005
COc1nc2ccc(Br)cc2cc1[C@@H](c1ccccc1)[C@@](O)(CCN(C)C)c1cccc2ccccc12 [BEDAQUILINE]	0.06 (≈ 0.108 µM)	–	0.03 (≈ 0.054 µM)	–	–	–	17400	–	–	–	–	–	< 0.005
